Shown are actives, neighbours in structure and some others; about 3.3% of the full set was active somewhere.
PRMT1 inh = blocks human protein arginine methyltransferase 1 | AID 652257 | recombinant PRMT1, activity-based probe fluorescence polarization | hit rate 1.3% among 370,000 | inhibition, % at 2.79 µM | Q99873;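 active means inhibition above about 21% made by adding two undisclosed values, limit read from the data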
Target sequence (Q99873 whole entry, looked up): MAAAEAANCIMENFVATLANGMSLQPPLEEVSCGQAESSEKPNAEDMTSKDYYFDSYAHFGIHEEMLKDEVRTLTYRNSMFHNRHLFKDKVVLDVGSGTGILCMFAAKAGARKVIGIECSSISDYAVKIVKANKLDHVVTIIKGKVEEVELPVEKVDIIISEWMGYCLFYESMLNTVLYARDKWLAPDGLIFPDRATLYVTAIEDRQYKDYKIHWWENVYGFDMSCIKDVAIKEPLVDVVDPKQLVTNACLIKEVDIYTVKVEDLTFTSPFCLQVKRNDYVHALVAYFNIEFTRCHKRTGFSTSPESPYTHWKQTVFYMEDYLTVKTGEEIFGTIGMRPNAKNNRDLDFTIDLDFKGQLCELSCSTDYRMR
SIAE primary = blocks human sialic acid acetylesterase; Q9HAT2; hit rate 0.69% among 370,000; inhibition, % at 9.66 µM; SIAE FP-Rh probe binding, fluorescence polarization;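 active means inhibition above a cutoff: mean of compounds within the control limits plus 3 SD of those, cut at about 17% in these data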
HTRA1 inhibitor = HTRA1 (human) protease inhibition | recombinant HTRA1, FP-rhodamine activity-based probe, fluorescence polarization | Q92743 | AID 504803 | hit rate 0.5% among 340,000 | inhibition, % at 5.96 µM; in the data active means inhibition above about 36%
ABHD4 inh = inhibitors of mouse ABHD4; Q8VD66; purified mABHD4, FP-Rh probe fluorescence polarization; inhibition, % at 8.92 µM; hit rate 0.54% among 370,000; AID 720543;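 active means inhibition exceeding the mean over every tested compound plus 3 SD, cut at about 30% in these data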
Target sequence (Q8VD66 whole entry, looked up): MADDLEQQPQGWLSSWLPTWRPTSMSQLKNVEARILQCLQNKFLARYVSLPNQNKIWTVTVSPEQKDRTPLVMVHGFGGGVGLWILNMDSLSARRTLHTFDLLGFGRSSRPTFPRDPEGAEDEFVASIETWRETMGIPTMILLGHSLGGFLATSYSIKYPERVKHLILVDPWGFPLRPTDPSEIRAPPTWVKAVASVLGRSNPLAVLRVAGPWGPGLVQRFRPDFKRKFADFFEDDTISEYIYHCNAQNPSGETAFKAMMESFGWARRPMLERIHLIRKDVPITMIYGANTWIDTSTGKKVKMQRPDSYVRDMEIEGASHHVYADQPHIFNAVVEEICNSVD
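Assay system: wild-type mouse ABHD4 protein; compound: single nominal dose of 8.92 µM, 0.89% DMSO final; schedule: 45 min + 60 min at 25 °C; measured by: FP readout, ex 525 nm / em 598 nm; evaluation: % inhibition of FP-Rh probe binding versus controls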
rCAG binder-1 = molecules binding r(CAG) RNA repeats; inhibition, % at 3 µM; hit rate 1.3% among 370,000; r(CAG) RNA repeat, TO-PRO-1 dye displacement fluorescence;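 active means inhibition above the plate cutoff, the mean of all test compounds on that plate plus 3 SD, cut at about 35% in these data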;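 further: higher means more dye released from RNA so lower well fluorescence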
rCAG binder conf = r(CAG) RNA repeat binding, confirmation | shares compounds with rCAG binder-1 | TO-PRO-1 dye displacement fluorescence | inhibition, % at 3 µM | hit rate 70% among 4,300;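 active means inhibition above a per-plate cutoff, the mean inhibition of sample wells plus 3 SD, cut at about 35% in these data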;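 further: loss of TO-PRO-1 fluorescence as compound displaces dye from 1x1 AA loop RNA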
DNA CAG counter = DNA CAG dye complex inhibition counter-screen. shares compounds with rCAG binder-1. d(CAG) DNA oligo TO-PRO-1 dye displacement, fluorescence. inhibition, % at 3 µM. hit rate 94% among 4,300;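 active means inhibition above its plate's cutoff, the mean test-well inhibition plus 3 SD, cut at about 4.8% in these data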;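 further: hits displace the dye from DNA and so lower well fluorescence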
DNA CAG DR = counter-screen for rCAG binders: inhibitors of DNA CAG TO-PRO-1 complex; AID 686960; DNA CAG/GTC duplex TO-PRO-1 dye displacement fluorescence; IC50, µM; shares compounds with rCAG binder-1; hit rate 20% among 250; in the data active means IC50 below about 10 µM
dCAG TOPRO ctr = inhibits DNA CAG/GTC TO-PRO-1 complex, rCAG binder counter-screen. shares compounds with rCAG binder-1. d(CAG) DNA duplex TO-PRO-1 dye displacement, fluorescence. IC50, µM. hit rate 80% among 30. AID 720649
rCAG binder-2 = r(CAG) repeat RNA binding, TO-PRO-1 displacement. shares compounds with rCAG binder-1. r(CAG) RNA TO-PRO-1 dye displacement, fluorescence. IC50, µM. hit rate 100% among 30
Large screens that a line does not name were inactive (follow-up assays come after a bar, where shown). Unless noted, how the calls were made is not given here.

CC(C)c1c(C(=O)Nc2ccccc2)c(-c2ccccc2)c(-c2ccc(F)cc2)n1CC[C@@H](O)C[C@@H](O)CC(=O)O	rCAG binder-1 37 (no result: HTRA1 inhibitor) | rCAG binder conf 36 | DNA CAG counter 9.9
Cc1ccc(C(=O)Nc2cccc([N+](=O)[O-])c2)cc1S(=O)(=O)Nc1ccc(NC(=O)c2ccccc2)cc1	rCAG binder-1 55 | rCAG binder conf 41 | DNA CAG counter 21
COc1ccc(-c2nn(-c3ccccc3)cc2/C=N/Nc2cccc(C(=O)O)c2)cc1	rCAG binder-1 37 | rCAG binder conf 48 | DNA CAG counter 20
Cc1ccc2sc(NNC(=O)C3COc4ccccc4O3)nc2c1C (stereo unspecified)	none
O=[N+]([O-])c1ncccc1OCCOc1ccc(Cl)cc1Cl	none (no result: HTRA1 inhibitor, rCAG binder-1)
CC1CCCC(NC(=O)CCNS(=O)(=O)c2ccc(Br)cc2)C1C (stereo unspecified)	none
COC(=O)C1=C(C)N(C)C(=NCC2CC2)NC1c1ccc(F)cc1 (stereo unspecified)	none (no result: HTRA1 inhibitor)
CC(=O)NS(=O)(=O)c1cccnc1Nc1ccc(Cl)c(Cl)c1	rCAG binder-1 37 | rCAG binder conf 38 | DNA CAG counter 14
O=C(O)c1ccc(NC2=C(N3CCOCC3)C(=O)c3ccccc3C2=O)cc1	none
COC(=O)C1=CN(c2ccc(OC)cc2)C=C(C(=O)OC)C1c1ccc(C)c([N+](=O)[O-])c1	none
C/C=C/Cn1c(SCCCc2ccccc2)nc2c1c(=O)[nH]c(=O)n2C	none
CCCCc1ccc(/C(C)=N/NC(=O)C2CCCC2)cc1	none
CCOc1ccc2nc(SCC(=O)N3c4ccccc4Sc4ccccc43)c(C#N)cc2c1	none
Cc1ccc(Sc2ccc(S(=O)(=O)Nc3ccc(C(=O)O)cc3)cc2)cc1C	rCAG binder-1 49 | rCAG binder conf 43 | DNA CAG counter 13
N#Cc1cc2c(nc1SCc1ccccc1)CCC2	none
COCC(=O)NCC1CCN(C(=O)C(=O)c2cccs2)CC1	none (no result: HTRA1 inhibitor)
O=C(O)c1ccc(N2C(=O)CC(SC(=NCc3ccc4c(c3)OCO4)Nc3ccc(F)cc3)C2=O)cc1 (stereo unspecified)	rCAG binder-1 77 | rCAG binder conf 73 | DNA CAG counter 33 | DNA CAG DR inactive
COc1ccc(C(=O)NCC(=O)NCC(=O)OCc2ccc(Br)cc2)cc1	none
Cn1nc([N+](=O)[O-])c(C(C#N)c2ccccn2)c(Cl)c1=O (stereo unspecified)	none
O=C1NN(c2ccccc2)C(=O)/C1=C\c1coc2ccc(O)cc2c1=O	rCAG binder-1 36 | rCAG binder conf inactive | DNA CAG counter inactive
Cc1ccc(Nc2nnc(SCC(=O)NC(Cc3c[nH]c4ccccc34)C(=O)O)s2)cc1 (stereo unspecified)	rCAG binder-1 38 | rCAG binder conf inactive | DNA CAG counter 8.6
CC(c1ccccc1)c1nnc(NC(=O)Nc2ccccc2)s1 (stereo unspecified)	rCAG binder-1 43 | rCAG binder conf inactive | DNA CAG counter 17
Cn1c(SCC(=O)Nc2ccccc2)nc(O)cc1=O	rCAG binder-1 37 | rCAG binder conf inactive | DNA CAG counter 5.0
Cc1ccc(Cn2cc(CN3[C@H](c4ccccc4)COc4cc(Br)ccc4S3(=O)=O)nn2)cc1	rCAG binder-1 66 (no result: HTRA1 inhibitor) | rCAG binder conf 51 | DNA CAG counter 19
C[C@@H]1OC(C2CCCCC2)N(C)[C@H]2C[C@H]3c4[nH]c5c(-c6ccc7c(c6)OCO7)cccc5c4CCN3C[C@@H]12 (stereo partly specified)	none (no result: HTRA1 inhibitor)
COC(=O)N[C@@H]1C[C@H]2[C@@H]3CC[C@H]4C[C@@H](OC)CC[C@]4(C)[C@H]3CC[C@@]12C	none
COC(=O)c1cc(=O)nc(NN=C2c3ccccc3-c3ccccc32)s1	rCAG binder-1 38 (no result: HTRA1 inhibitor) | rCAG binder conf 94 | DNA CAG counter 77
Cn1c(N)c(C(=O)N/N=C/c2ccccc2)sc1=S	rCAG binder-1 43 | rCAG binder conf inactive | DNA CAG counter 7.8
N#C/C(=C(/O)CN1CCN(c2ccccc2F)CC1)c1nc(-c2ccccc2)cs1	rCAG binder-1 58 | rCAG binder conf 49 | DNA CAG counter 16
Cc1ccc(S(=O)(=O)NN2C(=O)/C(=C/c3cccs3)SC2=S)cc1	rCAG binder-1 63 | rCAG binder conf 55 | DNA CAG counter 22
CC1(C(=O)NS(=O)(=O)c2cccc(F)c2)CCN1C(=O)c1ccccc1CCc1ccccc1 (stereo unspecified)	rCAG binder-1 52 (no result: HTRA1 inhibitor) | rCAG binder conf 43 | DNA CAG counter 11
N#Cc1ccc(C2=NC(C(F)(F)F)(C(F)(F)F)c3c(n(Cc4ccco4)c(=O)[nH]c3=O)N2)cc1	rCAG binder-1 36 | rCAG binder conf 37 | DNA CAG counter 7.1 | DNA CAG DR inactive | dCAG TOPRO ctr inactive | rCAG binder-2 3.6
Cc1ccc(S(=O)(=O)N2[C@@H](c3ccc4c(c3)OCO4)C(C(=O)O)=C[C@H]2CC2CCCC2)cc1	rCAG binder-1 67 | rCAG binder conf 61 | DNA CAG counter 25
COC(=O)[C@]12C[C@H](CC(=O)NCC34CC5CC(CC(C5)C3)C4)C(=O)N(Cc3ccc4c(c3)OCO4)C1=C[C@H](C(C)C)O[C@@H]2C1CC1	none (no result: HTRA1 inhibitor)
Cn1c(=O)c2c(c3ccccc31)OC(C)(C)C=C2	none (no result: HTRA1 inhibitor)
O=S(=O)(Nc1cccc(-n2cnnn2)c1)c1cc(Br)ccc1Br	rCAG binder-1 36 | rCAG binder conf inactive | DNA CAG counter 4.9
O=C(C(=O)N1CCC(CNS(=O)(=O)Cc2ccccc2)CC1)c1cccs1	none (no result: HTRA1 inhibitor)
COc1ccc(CCC(=O)NNC(=O)Nc2ccc(OC)c(OC)c2)cc1	none
CCOc1ccccc1C(=O)Nc1ccc2nc(C)[nH]c(=O)c2c1	none (no result: HTRA1 inhibitor)
CCOC(=O)c1ccccc1-c1csc(NS(=O)(=O)c2ccc(Cl)cc2)n1	rCAG binder-1 76 | rCAG binder conf 70 | DNA CAG counter 33 | DNA CAG DR inactive
CCN(C(=O)CN1CCN(c2nc(-c3ccccc3)cs2)CC1)c1ccccc1C	none (no result: HTRA1 inhibitor)

High-throughput results (PubChem)
